Jurkat tox 60K: cytotoxic compounds reducing Jurkat cell viability; Jurkat E6.1 viability, ATP luminescence, 48 h; inhibition, % at 4 µM; hit rate 1.2% among 56,000;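 active means inhibition above the mean inhibition of all tested compounds plus 3 SD, cut at about 28% in these data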
HEK293 NFkB inh: lowers PMA/ionomycin-induced NF-kB signal in HEK293 cells; hit rate 0.21% among 62,000; inhibition, % at 3 µM; AID 465; HEK-293 NF-kB luciferase reporter, luminescence;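 active means inhibition above the mean of all tested compounds plus 3 SD, cut at about 40% in these data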;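 further: 0% = stimulated DMSO wells and 100% = 10 µM reference inhibitor 5653914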
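Material: HEK-293 cells with stable firefly luciferase reporter driven by four HIV NF-kB elements / Also added: PMA plus ionomycin mix as NF-kB-activating stimulus / Compound dosing: 3 µM once, 0.30% DMSO / Times: 1 h pretreatment, 16 h stimulation, 37 °C / Signal: luminescence / Evaluation: per-plate % inhibition versus controls / Benchmarks: DMSO and 10 µM reference inhibitor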
TNAP act DEA: activates human TNAP at intermediate phosphate acceptor concentration; P05186; purified TNAP, CDP-star luminescence, 100 mM DEA, 30 min; active compounds read high; scale: 0 levamisole-inhibited, 1 vehicle-only enzyme; activation factor at 20 µM; 64,000 tested, under 10 active; AID 813;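 active means activation factor of at least 2 at 20 µM, relative to controls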
Target sequence (P05186 whole entry, looked up): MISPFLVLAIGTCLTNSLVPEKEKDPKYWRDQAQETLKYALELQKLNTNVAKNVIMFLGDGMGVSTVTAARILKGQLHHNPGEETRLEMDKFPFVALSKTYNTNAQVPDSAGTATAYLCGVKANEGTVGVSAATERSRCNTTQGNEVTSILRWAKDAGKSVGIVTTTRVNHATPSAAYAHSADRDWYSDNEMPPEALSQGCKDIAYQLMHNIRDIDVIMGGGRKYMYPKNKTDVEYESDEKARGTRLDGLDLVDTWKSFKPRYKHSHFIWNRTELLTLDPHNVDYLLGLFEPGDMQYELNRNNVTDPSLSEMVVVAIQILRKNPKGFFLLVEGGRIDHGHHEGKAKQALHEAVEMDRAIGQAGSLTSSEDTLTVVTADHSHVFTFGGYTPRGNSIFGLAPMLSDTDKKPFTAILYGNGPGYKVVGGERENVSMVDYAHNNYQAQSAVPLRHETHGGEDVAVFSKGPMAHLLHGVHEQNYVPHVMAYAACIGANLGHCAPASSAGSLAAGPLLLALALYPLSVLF
Candida biofilm: kills Candida albicans biofilms | C. albicans biofilm + clotrimazole, Alamar Blue | inhibition, % at 6 µM | hit rate 0.14% among 85,000 | AID 834;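 active means inhibition above 20%; inactive means inhibition below 20%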;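 further: preformed 24 hr biofilms exposed to compound for 48 hr; 0% = biofilm without compound and 100% = blank killed by clotrimazole plus chlorhexidine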
MMP-13 inhibitor: inhibitors of human MMP13. hit rate 0.07% among 65,000. inhibition, % at 4 µM. MMP-13 fTHP FRET cleavage, Mca fluorescence. P45452;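 active means inhibition above the mean of compound-free control plate wells plus 3 SD, cut at about 14% in these data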;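 further: 0% = DMSO wells and 100% = wells with reference MMP-13 inhibitor after basal subtraction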
Active calls of the source: *; / = no result shown. This is one part of a sample in which hits are shown more often than they occur.

SMILES	Jurkat tox 60K	HEK293 NFkB inh	TNAP act DEA	Candida biofilm	MMP-13 inhibitor
CC1CCC2(CC1)NC(=S)N(c1ccccc1)N2 (centres undefined)	/	/	/	83*	/
CS(=O)(=O)N(Cc1ccccc1)c1ccccc1C(=O)N1CCN(c2ccccc2)CC1	/	/	/	-2	/
Cc1noc(C)c1S(=O)(=O)N1CCC(C(=O)N2CCC(N3CCCCC3)CC2)CC1	-4	7	1	22*	1
CCOc1ccccc1NC(=O)CCN1CCN(S(=O)(=O)c2ccc(Br)cc2)CC1	0	9	0.9	-3	-2
CCCCN(CC)S(=O)(=O)c1ccc(C(=O)Nc2nnc(CSC)o2)cc1	88*	10	0.9	/	3
CCOc1ccccc1C1CC(=O)Nc2cc3c(cc21)OCCO3 (centres undefined)	95*	28	0.9	-1	-3
Cc1cc(NC(c2cccnc2)c2ccc3cccnc3c2O)no1 (centres undefined)	37*	2	1	6	0
COc1cc(-c2nnc3n2N=C(c2ccccc2)CS3)cc(OC)c1OC	52*	35	0.9	7	7
COC(=O)C(C)N(C(=O)c1ccc(C(=O)c2ccccc2)cc1)c1c(C)cccc1C (centres undefined)	/	/	/	2	/
Cc1cccc(OCC(=O)N(C)CCc2ccccn2)c1	/	/	/	1	/
O=C1CC(c2cccnc2)c2cc3c(cc2N1)OCO3 (centres undefined)	2	7	0.8	-3	1
COc1ccc(-c2nnc3n2N=C(C)CS3)cc1	/	/	/	6	/
CCN(CC)c1ccc(NC(=O)c2cccc(OC)c2)c(C)c1	20	8	0.9	6	0
CCOC(=O)N1CCN(C(=O)c2ccccc2-c2ccccc2)CC1	79*	32	0.9	6	-3
O=C1CC(N2CCN(c3nc4ccccc4s3)CC2)C(=O)N1c1cccc(F)c1 (centres undefined)	/	/	/	5	/
Cc1cccc(OCCCC(=O)N2CCCc3ccccc32)c1C	/	/	/	1	/
CCOC(=O)N1CCC(NC(=O)c2cc(C(=O)NCC(OC)OC)ccc2CO)CC1	/	/	/	-2	/
CN(C)c1ccc(C(c2nnnn2CCOC(=O)Nc2ccc(Cl)cc2)N2CCOCC2)cc1 (centres undefined)	5	10	0.9	0	-1
O=C(Nc1ccc2c(c1)CCC2)C1CCN(c2c3c(nc4ncnn24)CCC3)CC1	44*	22	0.9	5	-2
c1ccc2c(c1)[nH]c1c(N3CCCC3)ncnc12	33*	23	0.9	4	-6
O=C1C2C3C=CC(CO)(O3)C2C(=O)N1c1ccccc1-c1ccccc1 (centres undefined)	61*	10	1	4	-1
CC(=O)N1c2ccccc2N(Cc2ccc(C)cc2C)C(=O)C1(C)C	95*	16	1	5	0
Cc1ccc(-c2nc(-c3ccccn3)no2)cc1	35*	80*	0.9	/	4
COc1ccc(Cn2c(=O)oc3ccc(C)cc32)cc1OC	40*	13	0.9	-10	5
COC(=O)C(NC(=O)C(CC(C)C)NC(=O)C1CCC(C)CC1)C(C)C (centres undefined)	/	/	/	0	/
SMILES	Jurkat tox 60K	HEK293 NFkB inh	TNAP act DEA	Candida biofilm	MMP-13 inhibitor
O=C(Nc1nc(-c2ccc(S(=O)(=O)N3CCCCCC3)cc2)cs1)c1cccs1	29*	12	0.9	6	-10
CSc1nnc2c3ccccc3n(CCc3ccccc3)c2n1	37*	58*	0.9	11	-6
CCCCCOC(=O)c1[nH]c2c(c1C)C(=O)CC(c1ccco1)C2 (centres undefined)	101*	38	0.8	/	0
O=C(O)c1cccc(COc2ccccc2Cl)c1	/	92*	1	/	1
O=C(Cn1nc(Cl)nc1Cl)c1cc2ccccc2oc1=O	-3	27	0.9	1	-4
CCCCCCn1c2c(c(=N)c3c1CCC3)CCC2	91*	11	0.9	5	2
COc1ccc(/C=N/n2c(SC)nnc2-c2ccccc2)cc1C	3	8	0.9	/	2
Cc1cccc(C)c1-n1nnnc1SCSc1nnnn1-c1c(C)cccc1C	-9	45*	0.8	-1	3
CCc1cccc(CC)c1NC(=O)CN1CC(C)SC1=NC1CCCCC1 (centres undefined)	/	/	/	1	/
CC(=O)Nc1ccc(SCC(=O)c2cc(C)n(Cc3cccs3)c2C)cc1	5	13	0.9	/	2
O=C(Nc1nccs1)C1CCN(S(=O)(=O)c2cccnc2)CC1	-8	8	0.9	21*	5
CCOC(=O)c1cnc(SC)nc1Sc1ccccc1	/	/	/	-2	/
Cc1ccc(NS(C)(=O)=O)c(C(=O)c2ccccc2)c1	/	/	/	2	/
COc1ccc(C2(C)NC(=O)N(CC(=O)Nc3ccc4c(c3)OCO4)C2=O)cc1OC (centres undefined)	/	/	/	4	/
CCCCCCCCCn1c2c(c(=N)c3c1CCC3)CCC2	/	/	/	-2	/
O=C(Nc1ccncc1)C1CCCN(S(=O)(=O)c2cccc3cccnc23)C1 (centres undefined)	89*	27	0.8	3	0
CC1Cc2cc(-c3csc(NC(=O)Cc4cccs4)n3)ccc2N1S(C)(=O)=O (centres undefined)	74*	39	1	1	-2
O=c1ccccn1Cc1ccccc1F	0	17	0.9	5	3
Cc1ccc(C)c(S(=O)(=O)Nc2ccc3scnc3c2)c1	92*	8	0.9	2	8
O=C(NCc1cccnc1)c1cc(S(=O)(=O)N2CCCCC2)ccc1Cl	9	16	0.9	3	1
Cc1nc(NC(C)c2ccccc2)c2oc3ccccc3c2n1 (centres undefined)	30*	5	0.9	8	-2
CC(C)O/C(=N\S(=O)(=O)c1ccc(Cl)cc1)c1ccccc1	/	/	/	0	/
Cc1cc(C)n2nc(SCC(=O)c3cc(C)n(-c4cc(C)on4)c3C)nc2n1	33*	17	1	9	-4
Cc1cc(C)n2nc(SCC(=O)c3ccccc3)nc2n1	6	-2	/	/	4
O=c1c2[nH]c3ccc(F)cc3c2ncn1CCCN1CCOCC1	-4	4	0.9	5	-11
COc1cc(NS(=O)(=O)c2ccc(C)cc2C)cc(OC)c1OC	39*	32	0.8	10	0
Cc1cc(S(=O)(=O)N2CCCCCC2)c(Cl)cc1Cl	/	/	/	-3	/
Cc1cccc(NS(=O)(=O)c2cccc3nsnc23)c1	/	/	/	8	/
